Source: paper PMC7986169 (Clinical Pharmacology in Drug Development, 2021)
Values joined by “and” are separate entries in the source; they are usually repeats but may differ in a detail not shown here. Equal entries are not always repeated. Where two headings read alike, the source gives them in different places.

How the values were obtained:
[1] = Population pharmacokinetic analysis; assay type: in vivo, human
How it was run: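 Oral dosing at 0.5–15 mg twice daily in UC patients, excluding creatinine clearance <40 mL/min. Predose and postdose plasma samples were stored at about –20°C and assayed by a validated method (LOQ 0.100 ng/mL). One-compartment model with first-order absorption, with or without lag. Exponential IIV on CL/F and V/F; IOV on Ka. Separate proportional residual errors for >8 h and ≤8 h postdose. FOCE with interaction; nonparametric bootstrap, 1000 runs.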

[2] = cited from earlier work
[3] = cited from earlier work; remark: listed apart in the source
[4] = system: JAK1; conditions: in vitro assays; cited from earlier work
[5] = final model, table: estimate (RSE%), text: estimate (95%CI bootstrap)
[6] = fraction of the reference category (male)

C[C@@H]1CCN(C(=O)CC#N)C[C@@H]1N(C)c1ncnc2[nH]ccc12 [tofacitinib]
CL/F, typical estimate ([1]; base model): 25.0 L/h | IIV (%CV) for CL/F ([1]; base model): 25.2% | IOV (%CV) for Ka ([1]; base model): 192.4% | Ka ([1]; base model): 9.9 h⁻¹ | V/F, typical estimate ([1]; base model): 111 L | CL/F, bootstrap median ([1]; bootstrap of final model): 26.3 L/h | IIV for CL/F, bootstrap ([1]; bootstrap of final model): 22.2% | Ka, bootstrap median ([1]; bootstrap of final model): 9.86 h⁻¹ | Lag time, bootstrap median ([1]; bootstrap of final model): 0.236 (NA) h | V/F, bootstrap median ([1]; bootstrap of final model): 115.5 (NA) L | IOV for Ka, bootstrap ([1]; bootstrap of final model, IOV instead of IIV (footnote b)): 191.9% | Dose proportionality of exposure ([1]; dose range 0.5-15 mg twice daily): dose‐proportional increase | Lower CL/F, Asian compared with non-Asian patients ([1]; final model prediction): 6.8% | Lower CL/F, baseline creatinine clearance 60 mL/min compared to 108.7 mL/min ([1]; final model prediction): 19% | Lower CL/F, females compared with males ([1]; final model prediction): 13.2% | Lower V/F, female compared with male patients ([1]; final model prediction): 15.5% | Lower V/F, patient aged 80 years compared with 40 years ([1]; final model prediction): 7.7% | Lower V/F, patient weighing 53 kg relative to 72.0 kg ([1]; final model prediction, 10th percentile of weight): approximately 16.4% | Higher V/F, patient weighing 95 kg relative to 72.0 kg ([1]; final model prediction, 90th percentile of weight): ~17.6% | CL/F (apparent oral clearance), typical estimate ([1]; final model, reference individual: non-Asian male, 72.0 kg, 40.0 years, baseline creatinine clearance 108.7 mL/min, table: estimate (RSE%), text: estimate (95%CI bootstrap)): 26.3 L/h and 26.3 (25.5–27.2) L/h and 26.3 (1.2) L/h | IIV (%CV) for CL/F ([1]; final model, table: IIV (RSE%)): 22% and 22.2% and 22.2 (7.7) % | IOV (%CV) for Ka ([1]; final model, table: IOV (RSE%)): 191.8% and 191.8 (7.0) % | Ka (first-order absorption rate constant), typical estimate [1, 5]: 9.9 (7.1) h^−1 | Lag time [1, 5]: 0.236 (0.52) h | Covariate parameter estimate: Female on CL/F [1, 6]: 0.868 | Covariate parameter estimate: Female on V/F [1, 6]: 0.845 | Covariate parameter estimate: Asian on CL/F ([1]; fraction of the reference category (non-Asian)): 0.932 | Vd/F ([1]; human, plasma, oral): 116 L | half-life ([1]; human, plasma, oral, Derived elimination half-life (t½), final model, patients with UC): 3.05 h | half-life ([1]; human, plasma, oral, Derived elimination t½, base model): ~3.05 h | Covariate parameter estimate: Age on V/F ([1]; power function exponent, normalized to 40.0 years): –0.116 | Covariate parameter estimate: Body weight on V/F ([1]; power function exponent, normalized to 72.0 kg): 0.585 | Covariate parameter estimate: BCCL on CL/F ([1]; power function exponent, normalized to 108.7 mL/min): 0.354 | Share of clearance due to renal elimination [2]: 30% | Mean terminal-phase half-life (t½) ([2]; healthy volunteers): approximately 3.2 h | Time of peak plasma concentration after oral administration ([2]; healthy volunteers): approximately 1 hour (h) | Share of clearance via hepatic metabolism ([2]; primarily via cytochrome P450 3A4): 70% | AUC higher than in healthy individuals ([3]; mild renal impairment): 37% | AUC higher than in healthy individuals ([3]; moderate renal impairment): 43% | AUC higher than in healthy individuals ([3]; severe renal impairment): 123% | Inhibitory potency for JAK1 [4]: potent inhibitor
